Key:
Rattus norvegicus [1] = assay: Antidepressant-like activity in Wistar rat assessed as immobility time at 100 mg/kg, po administered at 1, 5, 23.5 hrs prior to testing measured for 5 mins by forced swimming test (reference value: 211.3 to 232.2 secs); assay type: functional
[2] = AUC (0 to infinity) in Sprague-Dawley rat at 1 mg/kg, iv by LC/MS/MS analysis; assay type: ADME, organism-based; design: dose 1 mg/kg, route intravenous, time infinity; settings: in vivo
Procedure, shortened: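 Single intravenous dose to male Sprague–Dawley rats (n = 4). Jugular vein blood drawn at 0.05, 0.25, 0.5, 1, 2, 4, 8 and 24 h, heparin anticoagulant, plasma separated by centrifugation. Plasma drug level measured by LC/MS/MS.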

[3] = AUC (0 to t) in Sprague-Dawley rat at 10 mg/kg, po by LC/MS/MS analysis; assay type: ADME, organism-based; settings: in vivo
Procedure, shortened: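 Male Sprague–Dawley rats dosed orally (n = 4). Jugular vein blood sampled at 0.25, 0.5, 1, 2, 4, 6 and 24 h into heparin, plasma obtained by centrifugation. Concentrations determined by LC/MS/MS.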

Rattus norvegicus [4] = assay: Antidepressant-like activity in Wistar rat assessed as immobility time at 30 mg/kg, po administered at 1, 5, 23.5 hrs prior to testing measured for 5 mins by forced swimming test (reference value: 211.3 to 232.2 secs); assay type: functional

Cc1noc(C)c1-c1cc2c(c3c1CCC3)NC(C)(C)C(=O)C2(C)C
Time (Rattus norvegicus [1]): 187.3 s | AUC(0-inf) [2]: 0.46 µg·h/mL | AUC(0-t) [3]: 2.42 µg·h/mL | Time (Rattus norvegicus [4]): 170.7 s
